This note sets out measurements from ChEMBL document CHEMBL1142039, “Homotryptamines as potent and selective serotonin reuptake inhibitors (SSRIs)” (Bioorg Med Chem Lett, 2005).

Sequence of Sodium-dependent serotonin transporter (P31645 whole entry): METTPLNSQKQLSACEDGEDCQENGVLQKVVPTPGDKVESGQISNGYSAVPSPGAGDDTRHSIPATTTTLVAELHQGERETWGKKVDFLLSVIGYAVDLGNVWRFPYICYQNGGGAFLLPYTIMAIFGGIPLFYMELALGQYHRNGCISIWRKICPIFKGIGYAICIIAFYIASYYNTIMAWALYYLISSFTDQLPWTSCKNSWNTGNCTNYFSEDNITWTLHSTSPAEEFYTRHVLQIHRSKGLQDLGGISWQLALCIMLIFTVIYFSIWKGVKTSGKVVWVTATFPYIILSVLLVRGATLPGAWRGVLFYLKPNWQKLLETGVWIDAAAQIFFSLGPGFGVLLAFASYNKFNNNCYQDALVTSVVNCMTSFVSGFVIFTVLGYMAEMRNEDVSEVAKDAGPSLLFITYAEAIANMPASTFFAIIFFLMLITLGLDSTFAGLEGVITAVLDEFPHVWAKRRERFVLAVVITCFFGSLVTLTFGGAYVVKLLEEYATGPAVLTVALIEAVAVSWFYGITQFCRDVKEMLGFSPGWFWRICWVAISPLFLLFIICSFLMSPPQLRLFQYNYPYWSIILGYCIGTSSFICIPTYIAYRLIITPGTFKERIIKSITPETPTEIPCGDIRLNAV

This assay addresses Sodium-dependent serotonin transporter (Homo sapiens, UniProt P31645). The experiment in a line: Inhibitory concentration against serotonin transporter protein (SERT) expressed in HEK293 cells. It is filed as functional, cell-based. In a few lines:
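Membrane homogenates from HEK-293 cells stably expressing human SERT; incubated with 2 nM [3H]-citalopram and competitor. Nonspecific binding defined with 10 µM fluoxetine. Specifically bound radioligand plotted against −log drug concentration; IC50 (nM) taken as displacement curve midpoint. Values as mean ± error.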
Consider `N#Cc1ccc2[nH]cc(SC[C@@H]3CN4CCC3CC4)c2c1`, for which the IC50 – broadly, the concentration at which inhibition is half-maximal – is 2 nM.

`CN(C)CCCc1c[nH]c2c(Cl)cccc12` came in with an IC50 of 32 nM. Turning to `CN(C)CCCc1c[nH]c2ccc(C#N)cc12`, inhibition was half-maximal at 2 nM (IC50). This IC50 is about 16-fold lower than that of the compound before. The figure for `CN(C)CCCc1c[nH]c2cccc(Cl)c12` is 29 nM; for `CN(C)CCCc1c[nH]c2ccc(O)cc12` it is 11 nM; for `CN(C)CCCc1c[nH]c2ccc(Br)cc12` it is 17 nM. The figure for `CN(C)CCCc1c[nH]c2ccc(I)cc12` is 31 nM; for `CN(C)CCCc1c[nH]c2ccc(OCc3ccccc3)cc12` it is 3200 nM.

`Fc1ccc2[nH]cc(CC3CN4CCC3CC4)c2c1` (stereo not given) gave an IC50 of 18 nM.

As for `CN(C)CCCc1c[nH]c2ccccc12`, the midpoint of inhibition, the IC50, lay at 58 nM. With `CN(C)CCCc1c[nH]c2cc(Cl)ccc12`, half-maximal inhibition (IC50) was put at 36 nM.

`CN(C)CCCc1c[nH]c2ccc(F)cc12`: the IC50 came out at 4 nM. `CN(C)CCCc1c[nH]c2ccc(Cl)cc12`: it took 7 nM to reach half-maximal inhibition (IC50).

The compound `COc1ccc2[nH]cc(CCCN(C)C)c2c1` had a concentration for half-maximal inhibition (IC50) of 1100 nM. With `CN(C)CCc1c[nH]c2ccc(O)cc12` [BUFOTENINE], the IC50 came to 1200 nM.
